RGS4 inh: inhibitors of human RGS4; P49798; HEK293 M3R/RGS4 inducible, Fluo-4 calcium flux; active compounds read high; triggered by carbachol at its EC20; B-score at 10 µM; 310,000 tested, 0.45% active; AID 463165;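 active = B-score, a plate-corrected calcium signal, over three deviations above library mean, with baseline fluorescence within five deviations of library mean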;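 note: RGS4 expression induced by doxycycline in cells with stable M3 receptor; B-score is computed from the integrated fluorescence ratio over baseline after carbachol; higher B-score means a larger calcium signal and so more RGS4 inhibition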
Target sequence (P49798 whole entry, looked up): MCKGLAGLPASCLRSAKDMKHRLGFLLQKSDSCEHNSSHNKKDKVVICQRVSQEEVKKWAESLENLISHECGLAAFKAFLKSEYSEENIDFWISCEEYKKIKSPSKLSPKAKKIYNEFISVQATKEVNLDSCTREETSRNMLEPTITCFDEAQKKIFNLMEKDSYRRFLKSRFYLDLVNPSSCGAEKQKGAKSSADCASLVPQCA
PHOSPHO1 inh: inhibitors of human PHOSPHO1 phosphatase; recombinant PHOSPHO1, absorbance phosphatase assay; Q8TCT1; inhibition, % at 13.3 µM; 290,000 tested, 1.1% active; AID 1565; in the data active = inhibition above about 60%
Target sequence (Q8TCT1 whole entry, looked up): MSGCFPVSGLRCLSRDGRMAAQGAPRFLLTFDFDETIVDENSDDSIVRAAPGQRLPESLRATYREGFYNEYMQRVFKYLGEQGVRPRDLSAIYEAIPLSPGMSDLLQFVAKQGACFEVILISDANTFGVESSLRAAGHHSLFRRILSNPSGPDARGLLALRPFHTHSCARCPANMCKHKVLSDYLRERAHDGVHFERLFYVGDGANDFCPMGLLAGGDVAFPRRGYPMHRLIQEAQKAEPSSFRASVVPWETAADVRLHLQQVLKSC
MrgX1 ag: human MrgX1 receptor agonism, primary screen | Q96LB2 | MrgX1-HEK293 cells, Fluo-4 calcium fluorescence, agonist mode; active compounds read high | B-score at 10 µM | 310,000 tested, 0.44% active | AID 588627;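 active = calcium response B-score plate-corrected fluorescence ratio at least 3 library SD, with starting fluorescence B-score inside 5 SD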
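times = overnight plating, then 30 min 37 °C plus 30 min room-temperature dye loading | assay system = stable human MrgX1 HEK293 cell line | input = fifteen thousand cells per well | signal = kinetic calcium dye fluorescence, Fluo-4 NW | dosing = compound delivered in addition one of three | read-out = B-scored fluorescence response ratio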
MrgX1 antagonist: antagonists of human MrgX1 receptor; AID 588676; Q96LB2; MRGX1-HEK293 calcium flux, Fluo-4, BAM8-22 antagonism; active compounds read low; B-score at 10 µM; 310,000 tested, 1.3% active;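 active = calcium-response B-score plate-corrected more than 3 library SD below zero, starting fluorescence within 5 deviations, no agonist response on first addition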;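 note: peak minus trough fluorescence over baseline after final BAM8-22 challenge near maximal dose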
RGS4 pot: RGS4 potentiation or activation; HEK293 M3R/inducible RGS4, carbachol calcium flux Fluo4; active compounds read low; B-score at 10 µM; 310,000 tested, 0.92% active;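 active = B-score of the integrated calcium signal more than 4 SD below the library mean, with starting fluorescence not abnormally high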;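 note: negative B-score means reduced calcium response which marks RGS4 activation or potentiation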
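Material: M3R-expressing HEK293 line, RGS4 induced by doxycycline | Schedule: Overnight RGS4 induction, 30 min dye load 37 °C, 20 min compound RT | Measured by: Fluo4 fluorescence kinetic imaging of calcium | Read-out: Integrated calcium ratio converted to B score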
MrgX1 allo act: human MrgX1 positive allosteric modulation, primary screen; B-score at 10 µM; 310,000 tested, 0.63% active; MrgX1-HEK293, Fluo-4 calcium flux, FDSS; active compounds read high;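 active = plate-corrected calcium response at least 3 library SD above typical, normal starting fluorescence, not activating the receptor alone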;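 note: compound read alongside a low EC10 to EC30 dose of BAM8-22 agonist; peak minus trough fluorescence over baseline measured at the second addition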
RGS4 block valid: validation of RGS4 inhibitors; calcium response, % at 10 µM; 1,700 tested, 65% active; HEK293 M3R/RGS4, carbachol calcium Fluo-4 fluorescence; carbachol added at its EC20; 0 = buffer wells, 100 = carbachol control; shares compounds with RGS4 inh;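 active = duplicate-averaged calcium response above the buffer-only control mean plus 5 SD of those controls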;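 note: integrated fluorescence ratio F max minus min over baseline F0; higher response in RGS4-induced cells means RGS4 inhibition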
M3R Ca ctr: checks RGS4 inhibitor effects in non-induced HEK293 M3R cells. 1,900 tested, 20% active. AID 493000. carbachol calcium Fluo-4; submaximal (EC20) carbachol stimulus; buffer wells 0%, carbachol control wells 100%. activity (percent), % at 10 µM. shares compounds with RGS4 inh; call rule not given here;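 note: RGS4 induction absent so cells express M3R without RGS4; higher means more calcium signal and flags a non-specific hit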
M3R basal Ca ctr: second counter-screen for RGS4 inhibitors: non-induced cells without carbachol; shares compounds with RGS4 inh; HEK293 M3R/RGS4 non-induced, Fluo-4 calcium, no carbachol; normalised: buffer wells 0%, carbachol wells 100%; calcium response (agonist-mode artifact), % at 10 µM; 1,900 tested, 22% active; AID 493001;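 active = duplicate-averaged calcium rise in uninduced cells above buffer wells' mean plus 5 SD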
* marks the source's active call; other numbers are inactive results; i = inactive; . = not tested or not shown. Only some compounds are listed: those with a hit (about 4.5% of all), similar ones and a draw of the others.

SMILES	RGS4 inh	PHOSPHO1 inh	MrgX1 ag	MrgX1 antagonist	RGS4 pot	MrgX1 allo act	RGS4 block valid	M3R Ca ctr	M3R basal Ca ctr
CN1CCN(C(=O)c2ccc(-n3cccc3)cc2)CC1	i	20	i	i	i	i	.	.	.
CC(=C/C(=O)O)/C=C/c1ccco1	5.4*	7	i	i	i	i	7.0%*	i	i
Cc1cc(NC(=O)CCCn2nc([N+](=O)[O-])cc2C)no1	i	24	i	i	i	i	.	.	.
COc1cc(/C=C2/C(=O)NN(c3cccc(C)c3)C2=O)ccc1OC(=O)c1ccco1	6.8*	14	i	i	i	i	16%*	31%*	i
CCc1nn2c(=O)cc(CSCC(=O)Nc3ccccc3F)nc2s1	i	10	i	i	i	i	.	.	.
C=C(C)C1(O)OC(=O)C=C1OC (stereo not drawn)	7.8*	24	i	i	i	i	9.0%*	i	i
CCOC(=O)[C@@H]1[C@H]2COc3ccc(Br)cc3[C@@H]2N2C(=O)N(c3ccc(Cl)cc3)C(=O)[C@]12C	i	.	i	i	i	i	.	i	i
CCCC(=O)Nc1ccc(C=C(C(C)=O)C(C)=O)cc1	16*	-3	i	i	i	i	32%*	30%*	i
Cc1[nH]n(-c2ccccc2)c(=O)c1C(C[N+](=O)[O-])c1ccc(Cl)cc1 (stereo not drawn)	10*	-4	32*	i	i	i	28%*	i	11%*
COc1ccc(/C=C2/C(=O)ON=C2C)cc1Cl	i	34	i	i	i	i	.	.	.
O=C(O)c1ccc(NC(=O)C2(c3ccccc3)CCCC2)cc1	i	-33	i	i	i	i	.	.	.
CCC(=O)N/N=C(\C)CC(=O)Nc1ccccc1-c1ccccc1	i	0	i	i	i	i	.	.	.
OCCN(CCO)c1ncnc2c1sc1nc(N3CCOCC3)c3c(c12)CCCC3	i	22	i	i	i	i	.	.	.
Cc1ccccc1Nc1sc(C(=O)Nc2cccc(Cl)c2)c(N)c1C(N)=O	6.6*	-2	.	.	i	.	5.0%*	i	i
O=c1c(C/C=C/c2ccccc2)c(O)ccn1CCc1c[nH]c2ccccc12	5.7*	27	i	i	i	i	12%*	30%*	i
Cc1ccc(NC(=O)c2nc[nH]c2C(=O)N[C@@H](C)c2ccccc2)cc1	5.7*	-12	i	i	i	i	29%*	i	i
CCn1c(-c2csc3c2CCCC3)n[nH]c1=S	i	-5	i	i	i	i	.	.	.
Cc1ccc(C(=O)CC(C(=O)O)n2cnc([N+](=O)[O-])n2)cc1 (stereo not drawn)	5.6*	45	i	i	i	i	14%*	i	i
Cc1cccc(/C(N)=N/OC(=O)c2ccc(Br)o2)c1	5.2*	-11	i	i	i	i	i	i	i
O=C(O)CN1C(=O)/C(=C/c2ccccc2Cl)Oc2ccccc21	6.5*	25	i	i	i	i	22%*	31%*	i
Cc1ccc(-c2cc(-c3ccc(F)cc3)nc(N)c2C#N)o1	6*	-3	i	i	i	i	i	i	i

Assay outcomes from PubChem.
